Data reported in ChEMBL document CHEMBL3259554, “Discovery, synthesis, and optimization of antimalarial 4(1H)-quinolone-3-diarylethers” (J Med Chem, 2014).
Calls of active or inactive are those of the source. The calls are words filed in the database; no cut-off is given here.

Tests used:
HepG2 = assay: Cytotoxicity against human HepG2 cells after 24 hrs incubation by Alamar Blue assay; assay type: cell-based; settings: HepG2, 24 h
Outline: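 HepG2 cells grown in RPMI-1640 with 10% FBS and seeded at 2 × 10⁴ cells/well, attached overnight. Drug serially diluted from 10 mM DMSO stocks to 2.5 nM–10 μM and incubated 24–36 h. Medium then replaced and cells kept a further 24 h. Resazurin added (final 10 μM) for 3 h, fluorescence read at ex 560/em 590 nm. Run in triplicate; IC50 by nonlinear logistic regression.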

[1] = Inhibition of cytochrome bc1 complex isolated from trophozoite stage Plasmodium falciparum
Outline: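 P. falciparum mitochondrial preparation assayed for cytochrome c reductase at 35 °C in a stirred cuvette. Buffer: 100 μM decylubiquinol, 100 μM horse heart cytochrome c, 0.1 mg/mL dodecyl maltoside, 60 mM HEPES pH 7.4, 10 mM malonate, 1.0 mM EDTA, 2.0 mM KCN. Baseline subtracted from the initial rate; activity expressed as a fraction of uninhibited control.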

[2] = Antimalarial activity against multidrug-resistant Plasmodium falciparum Dd2 MRA-156 infected in human red blood cells assessed as suppression of parasitemia after 72 hrs by SYBR Green I-based fluorescence method; assay type: functional
Outline: (§1)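 Asynchronous parasites in human erythrocytes, RPMI-1640 with HEPES, hypoxanthine, glucose, glutamine, 0.5% Albumax II; 2% hematocrit, 0.2% initial parasitemia. Triplicate 2-fold dilutions from 1 μM (lower start if needed), 72 h at 37 °C under 5% O2/5% CO2/90% N2. SYBR Green I dye-detergent added, 1 h dark at room temperature, fluorescence read. EC50 averaged over at least three determinations.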

Plasmodium falciparum [3] = assay: Antimalarial activity against chloroquine-sensitive Plasmodium falciparum D6 MRA-285 infected in human red blood cells assessed as suppression of parasitemia after 72 hrs by SYBR Green I-based fluorescence method; assay type: functional, organism-based; settings: D6 MRA-285, 72 h; outline: as §1
Plasmodium falciparum [4] = assay: Antimalarial activity against atovaquone-resistant clinical isolate Plasmodium falciparum TM90-C2B infected in human red blood cells assessed as suppression of parasitemia after 72 hrs by SYBR Green I-based fluorescence method; assay type: functional, organism-based; outline: as §1
Plasmodium yoelii [5] = assay: Antimalarial activity against Plasmodium yoelii MR4 MRA-428 infected in mouse CF1 assessed as dose required to achieve cure measured as 30 days survival administered through oral gavage once daily for 4 days; assay type: functional
Outline: (§2)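 P. yoelii-infected mice, randomly grouped in fours; dosing began day after inoculation (day 1), once daily by oral gavage in PEG-400 for four successive days; initial doses 0.1, 0.3, 1.0, 3.0, 10 mg/kg/day, range adjusted as needed. Day-5 Giemsa-smear parasitemia vs drug-free controls; ED50 derived graphically. Cure = parasite free 30 days after last dose; cure dose termed non-recrudescence dose.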

Plasmodium yoelii [6] = assay: Antimalarial activity against Plasmodium yoelii MR4 MRA-428 infected in mouse CF1 assessed as reduction on parasite burden administered through oral gavage once daily for 4 days; assay type: functional; outline: as §2
[7] = Inhibition of human cytochrome bc1 complex derived from HEK293 cell mitochondria using 50 uM decylubiquinol as substrate
Outline: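 Mitochondria isolated from HEK-293 cells by Dounce homogenization and differential centrifugation, dispersed in 2 mg/mL dodecyl maltoside for 45 min on ice, then clarified. Baseline-subtracted initial rates expressed as a fraction of uninhibited control.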

Liver microsome [8] = assay: Metabolic stability in human liver microsomes; assay type: ADME
Outline: (§3)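 Compound at 1 μM incubated at 37 °C with liver microsomes (0.4 mg protein/mL) in 0.1 M phosphate pH 7.4. Started with an NADPH-regenerating system plus MgCl₂ and quenched with cold acetonitrile at time points up to 60 min. Parent loss followed by LC-MS and fitted to first-order decay to give half-life and intrinsic clearance. E_H used liver blood flow of 20.7 (human) or 55.2 (rat) mL/min/kg.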

Liver microsome [9] = assay: Metabolic stability in rat liver microsomes; assay type: ADME; outline: as §3
Plasmodium yoelii [10] = assay: Antimalarial activity against Plasmodium yoelii MR4 MRA-428 infected in mouse CF1 assessed as reduction on parasite burden at 64 mg/kg administered through oral gavage once daily for 4 days; assay type: functional, organism-based; design: dose 64 mg/kg
Outline: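 P. yoelii model in mice, randomized into groups of four. Oral gavage in PEG-400 once daily for four successive days, starting the day after inoculation. Giemsa-stained blood smears read microscopically on day 5. Parasite burden compared with drug-free controls. Animals parasite free 30 days after the last dose counted as cured.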

SMILES | IC50 (HepG2) [nM] | IC50 [1] [nM] | EC50 [2] [nM] | EC50 (Plasmodium falciparum [3]) [nM] | EC50 (Plasmodium falciparum [4]) [nM] | NRD (Plasmodium yoelii [5]) | ED50 (Plasmodium yoelii [6]; MR4 MRA-428, po, 96 h) [mg/kg/day] | IC50 [7] [nM] | Stability (Liver microsome [8]) | Stability (Liver microsome [9]) | ED50 (Plasmodium yoelii [6]) | Activity (Plasmodium yoelii [10])
Cc1[nH]c2ccccc2c(=O)c1-c1ccc(Oc2ccc(OC(F)(F)F)cc2)cc1 | > 10000 | 8.9 | 5.9 | 4.1 | 7.5 | 3 mg/kg/day | 0.1 | 1900 |  |  |  | 
Cc1[nH]c2ccccc2c(=O)c1-c1ccc(Oc2ccc(OC(F)(F)F)cc2)nc1 | > 10000 |  | 5.8 | 3 | 4.3 |  |  |  |  |  |  | 
Cc1[nH]c2ccc(Cl)cc2c(=O)c1-c1ccc(Oc2ccc(OC(F)(F)F)cc2)cc1 | > 10000 |  | 5.6 | 3.2 | 2.3 | >3 mg/kg/day | 0.2 | > 10000 | Stable | Stable |  | 
O=C1C(O)=C([C@H]2CC[C@H](c3ccc(Cl)cc3)CC2)C(=O)c2ccccc21 [ATOVAQUONE] | > 10000 | 2 | 0.1 | 0.1 | 7700 |  |  | 410 |  |  |  | 
CCCCCCCc1c(C)nc2cc(OC)ccc2c1O | > 10000 |  | 3.1 | 3.8 | 11 | inactive |  | > 10000 |  |  | inactive | 
COc1cc2[nH]c(C)c(-c3ccc(Oc4cccc(OC(F)(F)F)c4)cc3)c(=O)c2cc1Cl | > 10000 |  | 0.03 | 0.03 | < 0.03 | >3 mg/kg/day | > 3 |  |  |  |  | 
COc1ccc2c(=O)c(-c3ccc(Oc4ccc(OC(F)(F)F)cc4)cc3)c(C)[nH]c2c1 | > 10000 |  | 3.4 | 1.7 | 2.3 |  |  | > 10000 | Unstable | Unstable |  | 
COc1cc2[nH]c(C)c(-c3ccc(Oc4ccc(OC(F)(F)F)cc4)cc3)c(=O)c2cc1F | > 10000 |  | 1.4 | 1.4 | 0.5 |  | 0.05 | > 10000 | Stable | Stable |  | 
COc1cc2[nH]c(C)c(-c3ccc(Oc4ccc(F)c(OC(F)(F)F)c4)cc3)c(=O)c2cc1Cl | > 10000 |  | 0.5 | 0.4 | 0.3 | >3 mg/kg/day | 0.06 |  |  |  |  | 
COc1cc2[nH]c(C)c(-c3ccc(Oc4ccc(OC(F)(F)F)c(F)c4)cc3)c(=O)c2cc1Cl | > 10000 |  | 12 | 12 | 5.8 |  |  |  |  |  |  | 
CCCCCCCc1c(C)[nH]c2cc(OC)c(Cl)cc2c1=O |  |  | 2.3 | 1.4 | 0.8 |  |  | > 10000 |  |  |  | 
COc1cc2[nH]c(C)c(-c3ccc(Oc4ccc(C(F)(F)F)cn4)cc3)c(=O)c2cc1Cl | > 10000 |  | 6.8 | 8.1 | 4.1 |  |  |  |  |  |  | 
Cc1[nH]c2ccc(F)cc2c(=O)c1-c1ccc(Oc2ccc(OC(F)(F)F)cc2)nc1 | > 10000 |  | 13 | 13 | 11 |  |  |  |  |  |  | 
COc1cc2[nH]c(C)c(-c3cnc(Oc4ccc(OC(F)(F)F)cc4)nc3)c(=O)c2cc1Cl | > 10000 |  | > 2500 | > 2500 | > 2500 |  |  |  |  |  |  | 
COc1cc2[nH]c(C)c(-c3ccc(Oc4ccc(OC(F)(F)F)cc4)nc3)c(=O)c2cc1Cl | > 10000 |  | 0.2 | 0.3 | 0.4 | >3 mg/kg/day | 0.3 |  |  |  |  | 
Cc1[nH]c2ccccc2c(=O)c1-c1ccc(Oc2ccccc2)cc1 | > 10000 |  | 12 | 8.4 | 7.2 |  |  |  |  |  |  | 
COc1cc2[nH]c(C)c(-c3ccc(Oc4ccc(Cl)cc4)cc3)c(=O)c2cc1Cl | > 10000 |  | 1.8 | 1.9 | 1.2 | >0.3 mg/kg/day | 0.05 |  |  |  |  | 
COc1cc2[nH]c(C)c(-c3ccc(Oc4ccccc4)cc3)c(=O)c2cc1F | > 10000 |  | 43 | 40 | 8.5 |  |  |  |  |  |  | 
COc1cc2[nH]c(C)c(-c3ccc(Oc4ccc(C(F)(F)F)cc4)cc3)c(=O)c2cc1Cl | > 10000 |  | 0.3 | 0.3 | 0.05 | 1 mg/kg/day | 0.03 |  |  |  |  | 
COc1cc2[nH]c(C)c(-c3ccc(Oc4ccc(F)cc4)cc3)c(=O)c2cc1Cl | > 10000 |  | 3.8 | 0.8 |  | >3 mg/kg/day | < 1 |  |  |  |  | 
Cc1[nH]c2ccc(F)cc2c(=O)c1-c1ccc(Oc2ccc(OC(F)(F)F)cc2)cc1 | > 10000 |  | 2.4 | 1.5 | 1.7 | 3 mg/kg/day | 0.1 | > 10000 | Stable | Stable |  | 
CCN(CC)CCCC(C)Nc1ccnc2cc(Cl)ccc12 (centres undefined) [CHLOROQUINE] |  |  |  |  |  | >64 mg/kg/day | 2.2 |  |  |  |  | inactive
COc1cc2[nH]c(C)c(-c3ccc(Oc4ccc(OC(F)(F)F)cc4)cn3)c(=O)c2cc1Cl | > 10000 |  | 0.5 | 0.4 | 0.2 | >3 mg/kg/day | < 1 |  |  |  |  | 
Cc1[nH]c2ccc(Cl)cc2c(=O)c1-c1ccc(Oc2ccc(OC(F)(F)F)cc2)nc1 | > 10000 |  | 6.1 | 3.6 | 1.5 |  |  |  |  |  |  | 
